Published values from different studies.
AMY2: Pancreatic alpha-amylase (AMY2, Sus scrofa, UniProt P00690)
D14: D14 (Arabidopsis thaliana, UniProt Q9SQR3)

SMILES	target	assay	conditions	endpoint	value
COc1ccc([C@@H]2CC(=O)c3c(O)cc(O)cc3O2)cc1O	AMY2	enzyme activity, inhibitor	50 µM, 30 min	inhibition	30.3%
Cc1cc(S(=O)(=O)N[C@H]2CC[C@H](CN3CCN(c4ccc(C5CCC(=O)NC5=O)cc4F)CC3)CC2)ccc1Nc1ncc(C(F)(F)F)c(N2CCC[C@](C)(O)C2)n1 (stereo partly shown)	Cyclin-dependent kinase 4, with cyclin D1 (CDK4, Homo sapiens, UniProt P11802)	binding, competition with immobilised ligand	1 µM	remaining binding	75%
Cc1cc(O)c(-c2ccc([C@@H](C)CN(C)C)cc2)c2c1[nH]c(=O)c1sccc12	Eukaryotic translation initiation factor 2-alpha kinase 3 (EIF2AK3, Homo sapiens, UniProt Q9NZJ5)	enzyme activity, inhibitor	0.1 µM	inhibition	-7.06%
CC(=O)/C=C/C=C(C)/C=C/C1=C(C)CC(O)CC1(C)C (stereo in doubt)	D14	thermal stability	20 µM	ΔTm	4.65 °C
O=c1cc(-c2ccc(O)c(O)c2)oc2cc(O)cc(O)c12	AMY2	enzyme activity, inhibitor	50 µM, 30 min	inhibition	97.5%
CCCCC(=O)Nc1ccc(-c2ccc3ncn(CCC)c(=O)c3c2)cn1	Tyrosine-protein kinase Fer (FER, Homo sapiens, UniProt P16591)	binding, competition with immobilised ligand	0.5 µM	remaining binding	100%
C1=C/COCc2cc(ccc2OCCN2CCCC2)Nc2nccc(n2)-c2cccc(c2)COC/1	Myosin-IIIb (MYO3B, Homo sapiens, UniProt Q8WXR4)	binding	0.1 µM	remaining binding	100%
CC1=C(/C=C/C(C)=C/C=O)C(C)(C)CCC1	D14	thermal stability, DSF	100 µM	ΔTm	-9.02 °C
O=c1cc(-c2ccc(O)cc2)oc2c(Br)c(O)c(Br)c(O)c12	AMY2	enzyme activity, inhibitor	50 µM, 30 min	inhibition	68.2%
NC/C(=C\F)COc1cccc(Cn2c(=S)[nH]c(=O)c3[nH]cnc32)c1	Muscarinic acetylcholine receptor M2 (CHRM2, Homo sapiens, UniProt P08172)	ligand displacement, radioligand	10 µM	inhibition	< 50%
CC1=CC(O/C=C2/C(=O)OC3c4ccccc4CC23)OC1=O (racemic)	D14	thermal stability, DSF	1 µM	ΔTm	-0.035 °C
O=c1c(O)c(-c2ccc(O)cc2)oc2cc(O)cc(O)c12	AMY2	enzyme activity, inhibitor	50 µM, 30 min	inhibition	88.9%
C#Cc1cc(-c2cc(Nc3nc(N[C@@H](C)c4ccc(F)cn4)ncc3Cl)n[nH]2)ccc1C=O	MAP kinase-activated protein kinase 5 (MAPKAPK5, Homo sapiens, UniProt Q8IW41)	enzyme activity, inhibitor	0.2 µM	inhibition	14.9%
COc1ccc2oc(-c3ccc4nc(N)oc4c3)c/c(=N\c3ccccc3NC(=O)CCN)c2c1	Serine-protein kinase ATM (ATM, Homo sapiens, UniProt Q13315)	binding, competition with immobilised ligand	1 µM	remaining binding	94%
CC1=C(/C=C/C(C)=C/C=O)C(C)(C)C[C@H](O)C1	D14	thermal stability, DSF	50 µM	ΔTm	-3.04 °C
O=c1cc(-c2ccc(O)cc2)oc2cc(O)cc(O)c12	AMY2	enzyme activity, inhibitor	50 µM	inhibition	87.5%
